Measured values from different studies.
Lines come from different studies, so protocols differ.
Cell line: HCT-116
Effect on: cell growth or viability

SMILES	assay	conditions	endpoint	result
CCOc1ccc(C(=O)CC(SCc2ccc(Cl)cc2)C(=O)OC)cc1 (stereo not drawn)	MTT	48 h	EC50	70 µM
CCc1ccc(N=C2C(=O)Nc3ccccc32)cc1	MTT	48 h	IC50	64.7 µM
C[C@H](N)C(=O)Nc1ccccc1/N=c1\cc(-c2ccc3c(c2)OCCO3)oc2c([N+](=O)[O-])cccc12	CCK-8	1 µM	inhibition	12.7%
COc1ccc(C=NNC(=O)c2nc3ccccc3s2)cc1O	MTT	100 µM, 48 h	cell death	33.5%
CCOc1ccc(-c2cc(C(=O)O)c(-c3ccc(Cl)cc3)o2)cc1	MTT	48 h	EC50	78 µM
O=c1[nH]cc(F)c(=O)[nH]1	MTT	100 µM, 48 h	cell death	84.6%
Oc1cccc(-c2nc(N3CCOCC3)c3oc4ncccc4c3n2)c1	CCK-8	1 µM	inhibition	12.5%
COc1cc(C=NNC(=O)c2nc3ccccc3s2)ccc1O	MTT	100 µM, 48 h	cell death	44.6%
COc1cccc2c1C(=O)c1c(O)c3c(c(O)c1C2=O)C[C@@](O)(C(=O)CO)C[C@@H]3O[C@H]1C[C@H](N)[C@H](O)[C@H](C)O1	MTT	24 h	IC50	1.06 µM
O=C1C(=Nc2ccc(Cl)cc2Br)c2ccccc2N1Cc1ccc([N+](=O)[O-])cc1	MTT	48 h	IC50	24.9 µM
Nc1nc2ccc(-c3c/c(=N\c4ccccc4NC(=O)C4CCNC4)c4ccccc4o3)cc2o1 (stereo not drawn)	CCK-8	1 µM	inhibition	62.6%
O=C1Nc2ccccc2C1=Nc1ccc(Cl)cc1	MTT	48 h	IC50	> 100 µM
COc1cccc2c1C(=O)c1c(O)c3c(c(O)c1C2=O)C[C@@](O)(C(=O)CO)C[C@@H]3O[C@H]1C[C@H](N)[C@H](O)[C@H](C)O1	MTT	–	IC50	41.2 µM
COc1cc(N=C2C(=O)N(Cc3ccccc3)c3ccccc32)cc(OC)c1	MTT	48 h	IC50	8.73 µM
NCCC(=O)Nc1ccccc1/N=c1\cc(-c2ccc3c(c2)OCO3)oc2ccccc12	CCK-8	1 µM	inhibition	10.8%
